Source: ChEMBL document CHEMBL1125303, “Truncated, branched, and/or cyclic analogues of neuropeptide Y: importance of the pancreatic peptide fold in the design of specific Y2 receptor ligands” (J Med Chem, 1992)
pKd: −log10 of the molar value. Positions of bridges follow the written chain, without caps; N, C: chain ends. Non-standard residues stand in square brackets, D forms with d. Residues, ends and D or L forms follow the SMILES beside them. Orn = NCCC[C@H](N)C(=O)O; Dap = NC[C@H](N)C(=O)O

Experiments:
[1] = target: T1, Neuropeptide Y receptor type 1 (Homo sapiens, UniProt P25929); assay: Displacement of l25I-PYY from Neuropeptide Y receptor type 1 of human neuroblastoma SK-N-MC cells; type: cell-based
T1 sequence (P25929 whole entry): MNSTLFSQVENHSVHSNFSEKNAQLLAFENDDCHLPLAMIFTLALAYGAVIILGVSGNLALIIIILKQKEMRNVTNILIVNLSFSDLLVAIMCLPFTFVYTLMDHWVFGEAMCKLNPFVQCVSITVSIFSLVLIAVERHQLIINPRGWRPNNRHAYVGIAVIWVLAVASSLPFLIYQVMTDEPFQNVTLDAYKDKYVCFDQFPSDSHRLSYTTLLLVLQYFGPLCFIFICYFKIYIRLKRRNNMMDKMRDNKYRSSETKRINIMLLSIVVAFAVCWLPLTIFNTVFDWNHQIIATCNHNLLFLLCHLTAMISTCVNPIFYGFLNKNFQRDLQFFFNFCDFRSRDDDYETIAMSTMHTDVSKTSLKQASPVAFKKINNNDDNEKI
How it was run: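 Intact SK-N-MC cells (Y1) were grown in MEM with 10% FCS, then plated at 10⁶ cells/well on poly(Lys-Ala)-coated wells and used after 2 days. Cells were washed cold, lysed and gamma-counted. Triplicates; Kd fitted with LIGAND.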

[2] = target: T2, Neuropeptide Y receptor type 2 (Homo sapiens, UniProt P49146); assay: Displacement of l25I-PYY from Neuropeptide Y receptor type 2 of human neuroblastoma SK-N-BE cells; type: cell-based
T2 sequence (P49146 whole entry): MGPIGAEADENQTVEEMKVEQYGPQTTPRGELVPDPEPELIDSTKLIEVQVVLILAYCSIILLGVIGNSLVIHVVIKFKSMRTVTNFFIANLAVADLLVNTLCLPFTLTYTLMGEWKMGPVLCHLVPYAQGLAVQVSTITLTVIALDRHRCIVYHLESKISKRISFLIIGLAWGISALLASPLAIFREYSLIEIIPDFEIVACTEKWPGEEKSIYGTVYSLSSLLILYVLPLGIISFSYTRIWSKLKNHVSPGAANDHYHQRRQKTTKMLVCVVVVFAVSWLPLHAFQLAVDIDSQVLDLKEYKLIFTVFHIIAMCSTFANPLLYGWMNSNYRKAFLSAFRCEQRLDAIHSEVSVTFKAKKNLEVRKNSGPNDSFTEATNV
How it was run: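 Intact SK-N-BE(2) cells (Y2) were grown in DME:F12 with 10% FCS, then plated at 10⁶ cells/well on poly(Lys-Ala)-coated wells and used after 1 day. Cells were washed cold, lysed and gamma-counted. Triplicates; Kd fitted with LIGAND.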

Row | Structure (SMILES) | pKd ([1]; sk-n-mc) | pKd ([2]; sk-n-be) | pKd [1] | pKd [2]
1 | CC[C@H](C)[C@H](NC(=O)[C@H](CC(C)C)NC(=O)[C@H](CC(N)=O)NC(=O)[C@@H](NC(=O)[C@H]1CNC(=O)CC[C@H](NC(=O)[C@@H](N)Cc2ccc(O)cc2)C(=O)N[C@@H](CO)C(=O)N[C@@H](CCCCN)C(=O)N2CCC[C@H]2C(=O)N[C@H](C)C(=O)N[C@@H](CC(C)C)C(=O)N[C@@H](CCCNC(=N)N)C(=O)N[C@@H](Cc2cnc[nH]2)C(=O)N1)[C@@H](C)CC)C(=O)N[C@H](C(=O)N[C@@H](CCCNC(=N)N)C(=O)N[C@@H](CCC(N)=O)C(=O)N[C@@H](CCCNC(=N)N)C(=O)N[C@@H](Cc1ccc(O)cc1)C(N)=O)[C@@H](C)O | < 6.00 | 8.44 |  | 
2 | CC[C@H](C)[C@H](NC(=O)[C@H](Cc1ccc(O)cc1)NC(=O)[C@@H](C)NC(=O)[C@@H]1CCCN1C(=O)[C@@H](N)Cc1ccc(O)cc1)C(=O)N[C@@H](CC(N)=O)C(=O)N[C@@H](CC(C)C)C(=O)N[C@H](C(=O)N[C@H](C(=O)N[C@@H](CCCN=C(N)N)C(=O)N[C@@H](CCC(N)=O)C(=O)N[C@@H](CCCN=C(N)N)C(=O)N[C@@H](Cc1ccc(O)cc1)C(N)=O)[C@@H](C)O)[C@@H](C)CC |  | 6.92 |  | 
3 | CC[C@H](C)[C@@H]1NC(=O)[C@H](Cc2ccc(O)cc2)NC(=O)[C@@H](C)NC(=O)[C@@H]2CCCN2C(=O)[C@@H](N)CCC(=O)NC[C@H](C(=O)N[C@H](C(=O)N[C@H](C(=O)N[C@@H](CCCNC(=N)N)C(=O)N[C@@H](CCC(N)=O)C(=O)N[C@@H](CCCNC(=N)N)C(=O)N[C@@H](Cc2ccc(O)cc2)C(N)=O)[C@@H](C)O)[C@@H](C)CC)NC(=O)[C@H](CC(N)=O)NC1=O |  |  | < 6.00 | < 6.00
4 | CC[C@H](C)[C@@H]1NC(=O)[C@H](Cc2ccc(O)cc2)NC(=O)[C@H](Cc2c[nH]cn2)NC(=O)[C@H](CCCNC(=N)N)NC(=O)[C@H](CC(C)C)NC(=O)[C@@H](C)NC(=O)[C@@H]2CCCN2C(=O)[C@H](CCCCN)NC(=O)[C@H](CO)NC(=O)[C@@H](NC(=O)[C@@H](N)Cc2ccc(O)cc2)CCC(=O)NC[C@H](C(=O)N[C@H](C(=O)N[C@H](C(=O)N[C@@H](CCCNC(=N)N)C(=O)N[C@@H](CCC(N)=O)C(=O)N[C@@H](CCCNC(=N)N)C(=O)N[C@@H](Cc2ccc(O)cc2)C(N)=O)[C@@H](C)O)[C@@H](C)CC)NC(=O)[C@H](CC(N)=O)NC1=O | < 6.00 |  |  | 
5 | CC[C@H](C)[C@H](NC(=O)[C@H](Cc1ccc(O)cc1)NC(=O)[C@H](Cc1c[nH]cn1)NC(=O)[C@H](CCCN=C(N)N)NC(=O)[C@H](CC(C)C)NC(=O)[C@H](C)NC(=O)[C@H](CO)NC(=O)[C@H](Cc1ccc(O)cc1)NC(=O)[C@H](Cc1ccc(O)cc1)NC(=O)[C@H](CCCN=C(N)N)NC(=O)[C@H](C)N)C(=O)N[C@@H](CC(N)=O)C(=O)N[C@H]1CCCCNC(=O)CC[C@@H](C(=O)N[C@@H](CCCN=C(N)N)C(=O)N[C@@H](Cc2ccc(O)cc2)C(N)=O)NC(=O)[C@H](CCCN=C(N)N)NC(=O)[C@H]([C@@H](C)O)NC(=O)[C@H]([C@@H](C)CC)NC1=O (H-ARYYSALRHYINKITRERY-NH2; lactam 13-17) | < 6.00 | 6.44 |  | 
6 | CC[C@H](C)[C@H](NC(=O)[C@H](Cc1ccc(O)cc1)NC(=O)[C@H](Cc1c[nH]cn1)NC(=O)[C@H](CCCNC(=N)N)NC(=O)[C@H](CC(C)C)NC(=O)[C@H](C)NC(=O)[C@H](CO)NC(=O)[C@H](Cc1ccc(O)cc1)NC(=O)[C@H](Cc1ccc(O)cc1)NC(=O)[C@H](CCCNC(=N)N)NC(=O)[C@H](C)N)C(=O)N[C@@H](CC(N)=O)C(=O)N[C@@H](CC(C)C)C(=O)N[C@H](C(=O)N[C@H](C(=O)N[C@H]1CCCCNC(=O)CC[C@@H](C(N)=O)NC(=O)[C@H](CCCNC(=N)N)NC(=O)[C@H](CCC(N)=O)NC1=O)[C@@H](C)O)[C@@H](C)CC (H-ARYYSALRHYINLITKQRE-NH2; lactam 16-19) |  |  | < 6.00 | 
7 | CC[C@H](C)[C@H](NC(=O)[C@H](Cc1ccc(O)cc1)NC(=O)[C@H](Cc1cnc[nH]1)NC(=O)[C@H](CCCNC(=N)N)NC(=O)[C@H](CC(C)C)NC(=O)[C@H](C)NC(=O)[C@H](CO)NC(=O)[C@H](Cc1ccc(O)cc1)NC(=O)[C@H](Cc1ccc(O)cc1)NC(=O)[C@H](CCCNC(=N)N)NC(=O)[C@H](C)N)C(=O)N[C@@H](CC(N)=O)C(=O)N[C@H]1CNC(=O)CC[C@@H](C(=O)N[C@@H](CCCNC(=N)N)C(=O)N[C@@H](Cc2ccc(O)cc2)C(N)=O)NC(=O)[C@H](CCCNC(=N)N)NC(=O)[C@H]([C@@H](C)O)NC(=O)[C@H]([C@@H](C)CC)NC1=O (H-ARYYSALRHYIN[Dap]ITRERY-NH2; lactam 13-17) | < 6.00 | 6.23 |  | 
8 | CC[C@H](C)[C@H](NC(=O)[C@H](Cc1ccc(O)cc1)NC(=O)[C@H](Cc1cnc[nH]1)NC(=O)[C@H](CCCNC(=N)N)NC(=O)[C@H](CC(C)C)NC(=O)[C@H](C)NC(=O)[C@H](CO)NC(=O)[C@H](Cc1ccc(O)cc1)NC(=O)[C@H](Cc1ccc(O)cc1)NC(=O)[C@H](CCCNC(=N)N)NC(=O)[C@H](C)N)C(=O)N[C@@H](CC(N)=O)C(=O)N[C@H]1CCCNC(=O)CC[C@@H](C(=O)N[C@@H](CCCNC(=N)N)C(=O)N[C@@H](Cc2ccc(O)cc2)C(N)=O)NC(=O)[C@H](CCCNC(=N)N)NC(=O)[C@H]([C@@H](C)O)NC(=O)[C@H]([C@@H](C)CC)NC1=O (H-ARYYSALRHYIN[Orn]ITRERY-NH2; lactam 13-17) | < 6.00 | 6.02 |  | 
